Measured values: ChEMBL document CHEMBL2380254, “Optimization of tocotrienols as antiproliferative and antimigratory leads” (Eur J Med Chem, 2013)

What was measured:
Assay type in all cases: functional
HT-29 = experiment: Growth inhibition of human HT-29 cells after 48 hrs by sulforhodamine B assay; details: HT-29, 48 h
Outline: (§1)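 NCI-60 screen: cells in RPMI 1640 with 5% FBS and 2 mM glutamine, 5000–40,000 cells/well, preincubated 24 h. Five concentrations (10-fold dilutions; 100 to 0.001 µM) applied for 48 h at 37 °C. TCA fixation, SRB stain, absorbance at 515 nm. Time-zero plates included; GI50 where 100×(T−T0)/(C−T0)=50.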

SF-539 = experiment: Growth inhibition of human SF539 cells after 48 hrs by sulforhodamine B assay; details: SF-539, 48 h
Outline: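 NCI-60 panel cells grown in RPMI 1640 with 5% FBS and 2 mM L-glutamine, seeded at 5000–40,000 cells/well and preincubated 24 h. Five 10-fold dilutions (0.001–100 µM) from DMSO stocks were added for 48 h at 37 °C. Adherent cells were fixed with cold TCA (10% final) for 60 min at 4 °C, stained with 0.4% SRB, and read at 515 nm. GI50 was set where 100×(T−T0)/(C−T0)=50.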

MDA-MB-468 = experiment: Growth inhibition of human MDA-MB-468 cells assessed as cell growth at 10 uM after 48 hrs by sulforhodamine B assay; details: MDA-MB-468, 48 h, read-out: Activity
Outline: (§2)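 Single-dose NCI-60 screen: adherent cells in RPMI 1640 with 5% FBS were exposed to 10 µM for 48 h at 37 °C after a 24 h preincubation. They were fixed in situ with cold TCA (10% final), stained with 0.4% SRB in 1% acetic acid, solubilized in 10 mM Tris base, and read at 515 nm. Percent growth was taken relative to time-zero and control plates.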

NCI-H322M = experiment: Growth inhibition of human NCI-H322M cells assessed as cell growth at 10 uM after 48 hrs by sulforhodamine B assay; details: read-out: Activity; outline: as §2
MDA-MB-231 = experiment: Growth inhibition of human MDA-MB-231 cells assessed as cell growth at 10 uM after 48 hrs by sulforhodamine B assay; details: MDA-MB-231, 48 h, read-out: Activity; outline: as §2
OVCAR-5 = experiment: Growth inhibition of human OVCAR5 cells assessed as cell growth at 10 uM after 48 hrs by sulforhodamine B assay; details: OVCAR-5, 48 h, read-out: Activity; outline: as §2
786-0 = experiment: Growth inhibition of human 786-0 cells assessed as cell growth at 10 uM after 48 hrs by sulforhodamine B assay; details: 786-0, 48 h, read-out: Activity
Outline: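 NCI-60 single-dose screen at 10 µM: cells in RPMI 1640 with 5% FBS, preincubated 24 h, then exposed 48 h at 37 °C. TCA fixation (16% final for suspension cells), SRB staining, absorbance 515 nm. Percent growth relative to time-zero and untreated control plates; negative values indicate cell kill.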

UACC-62 = experiment: Growth inhibition of human UACC62 cells after 48 hrs by sulforhodamine B assay; details: UACC-62, 48 h
Outline: (§3)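 NCI-60 five-dose screen. Cells were grown in RPMI 1640 with 5% FBS and 2 mM L-glutamine, plated at 5000–40,000 cells/well and incubated 24 h before dosing, with T0 plates TCA-fixed. DMSO stocks were diluted to doses of […] and exposed 48 h at 37 °C, 5% CO2. Cells were fixed with cold TCA (final 10%, 60 min, 4 °C), stained with 0.4% SRB in 1% acetic acid for 10 min, solubilized in 10 mM trizma base and read at 515 nm. GI50 is where 100×(T−T0)/(C−T0)=50.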

HOP-92 = experiment: Growth inhibition of human HOP92 cells after 48 hrs by sulforhodamine B assay; details: HOP-92, 48 h; outline: as §1
A549 = experiment: Growth inhibition of human A549/ATCC cells after 48 hrs by sulforhodamine B assay; details: A549, 48 h; outline: as §1
A498 = experiment: Growth inhibition of human A498 cells after 48 hrs by sulforhodamine B assay; details: A498, 48 h; outline: as §1
PC-3 = experiment: Growth inhibition of human PC3 cells assessed as cell growth at 10 uM after 48 hrs by sulforhodamine B assay; details: PC-3, 48 h, read-out: Activity; outline: as §2
NCI-H522 = experiment: Growth inhibition of human NCI-H522 cells assessed as cell growth at 10 uM after 48 hrs by sulforhodamine B assay; details: NCI-H522, 48 h, read-out: Activity; outline: as §2
HL-60(TB) = experiment: Growth inhibition of human HL-60(TB) cells assessed as cell growth at 10 uM after 48 hrs by sulforhodamine B assay; details: HL-60, 48 h, read-out: Activity
Outline: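 NCI-60 single-dose screen run at 10 µM on HL-60(TB) suspension cells in RPMI 1640 with 5% FBS and 2 mM L-glutamine. Cells were preincubated for 24 h, with a time-zero plate fixed then. Exposure lasted 48 h at 37 °C. Settled cells were fixed with TCA (16% final), stained with SRB and read at 515 nm. Percent growth is relative to control and T0.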

BT-549 = experiment: Growth inhibition of human BT549 cells after 48 hrs by sulforhodamine B assay; details: BT-549, 48 h; outline: as §1
MOLT-4 = experiment: Growth inhibition of human MOLT4 cells assessed as cell growth at 10 uM after 48 hrs by sulforhodamine B assay; details: MOLT-4, 48 h, read-out: Activity
Outline: (§4)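 Single 10 µM dose applied to suspension cells in RPMI 1640 with 5% FBS and 2 mM L-glutamine for 48 h at 37 °C. Settled cells were fixed with 80% TCA (16% final), stained with SRB, and read at 515 nm. Percent growth was calculated against time-zero and untreated control optical densities.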

SK-OV-3 [1] = experiment: Growth inhibition of human SKOV3 cells assessed as cell growth at 10 uM after 48 hrs by sulforhodamine B assay; details: SK-OV-3, 48 h, read-out: Activity
Outline: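 Single-dose NCI-60 test at 10 µM. Cells were grown in RPMI 1640 with 5% FBS and 2 mM L-glutamine, preincubated 24 h, with T0 plates TCA-fixed. Exposure was 48 h at 37 °C, 5% CO2. Cells were fixed with cold TCA (final 10%, 4 °C, 60 min), stained with SRB and read at 515 nm. Percent growth was taken relative to T0 and untreated control; negative values denote cell kill.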

NCI-H460 = experiment: Growth inhibition of human NCI-H460 cells assessed as cell growth at 10 uM after 48 hrs by sulforhodamine B assay; details: NCI-H460, 48 h, read-out: Activity; outline: as §2
SK-OV-3 [2] = experiment: Growth inhibition of human SKOV3 cells after 48 hrs by sulforhodamine B assay; details: SK-OV-3, 48 h; outline: as §3
SK-MEL-2 = experiment: Growth inhibition of human SK-MEL-2 cells assessed as cell growth at 10 uM after 48 hrs by sulforhodamine B assay; details: SK-MEL-2, 48 h, read-out: Activity; outline: as §2
RPMI-8226 = experiment: Growth inhibition of human RPMI8226 cells assessed as cell growth at 10 uM after 48 hrs by sulforhodamine B assay; details: RPMI-8226, 48 h, read-out: Activity; outline: as §4

CC(C)=CCC/C(C)=C/CC/C(C)=C/CC[C@]1(C)CCc2c3c(c(C)c(C)c2O1)OCN(CCCCCO)C3
GI50 (HT-29): 3.74 µM
GI50 (SF-539): 6.26 µM
growth at 10 µM (MDA-MB-468): 87.4%
growth at 10 µM (NCI-H322M): 91%
growth at 10 µM (MDA-MB-231): 55%
growth at 10 µM (OVCAR-5): 94.4%
growth at 10 µM (786-0): 90.2%
GI50 (UACC-62): 5.87 µM
GI50 (HOP-92): 5.42 µM
GI50 (A549): 6.19 µM
GI50 (A498): 5.76 µM
growth at 10 µM (PC-3): 71.8%
growth at 10 µM (NCI-H522): 84.8%
growth at 10 µM (HL-60(TB)): 37.2%
GI50 (BT-549): 7.34 µM
growth at 10 µM (MOLT-4): -24.8%
growth at 10 µM (SK-OV-3 [1]): 101%
growth at 10 µM (NCI-H460): -49.6%
GI50 (SK-OV-3 [2]): 6.85 µM
growth at 10 µM (SK-MEL-2): 107%
growth at 10 µM (RPMI-8226): 1.02%

CC(C)=CCC/C(C)=C/CC/C(C)=C/CC[C@]1(C)CCc2c3c(cc(C)c2O1)OCN(CCCCO)C3
GI50 (HT-29): 8.33 µM
GI50 (SF-539): 19.1 µM
growth at 10 µM (MDA-MB-468): -63.2%
growth at 10 µM (NCI-H322M): 48.5%
growth at 10 µM (MDA-MB-231): -48.2%
growth at 10 µM (OVCAR-5): 6.91%
growth at 10 µM (786-0): -49.2%
GI50 (UACC-62): 17.5 µM
GI50 (HOP-92): 10.1 µM
GI50 (A549): 15.5 µM
GI50 (A498): 14.8 µM
growth at 10 µM (PC-3): 61.4%
growth at 10 µM (NCI-H522): 48.5%
growth at 10 µM (HL-60(TB)): -2.37%
GI50 (BT-549): 20.2 µM
growth at 10 µM (MOLT-4): -35.3%
growth at 10 µM (SK-OV-3 [1]): 26.4%
growth at 10 µM (NCI-H460): -20.4%
GI50 (SK-OV-3 [2]): 16.4 µM
growth at 10 µM (RPMI-8226): 79.2%

CC(C)=CCC/C(C)=C/CC/C(C)=C/CC[C@]1(C)CCc2c3c(cc(C)c2O1)OCN(CCCCCCCCO)C3
GI50 (HT-29): 0.703 µM
GI50 (SF-539): 1.28 µM
growth at 10 µM (MDA-MB-468): -90.7%
growth at 10 µM (NCI-H322M): -76.3%
growth at 10 µM (MDA-MB-231): -69.6%
growth at 10 µM (OVCAR-5): -70.8%
growth at 10 µM (786-0): -95.3%
GI50 (UACC-62): 4.79 µM
GI50 (HOP-92): 1.84 µM
GI50 (A549): 0.616 µM
GI50 (A498): 4.71 µM
growth at 10 µM (NCI-H522): -81.6%
growth at 10 µM (HL-60(TB)): -57.3%
GI50 (BT-549): 5.69 µM
growth at 10 µM (MOLT-4): -58.6%
growth at 10 µM (SK-OV-3 [1]): -56.9%
growth at 10 µM (NCI-H460): 0.55%
GI50 (SK-OV-3 [2]): 2.24 µM
growth at 10 µM (SK-MEL-2): -52%
growth at 10 µM (RPMI-8226): -23.2%

CC(C)=CCC/C(C)=C/CC/C(C)=C/CC[C@]1(C)CCc2c3c(c(C)c(C)c2O1)OCN(CCCCCCCCO)C3
GI50 (HT-29): 3.26 µM
GI50 (SF-539): 3.29 µM
growth at 10 µM (MDA-MB-468): -12.6%
growth at 10 µM (NCI-H322M): 65.3%
growth at 10 µM (MDA-MB-231): 40.7%
growth at 10 µM (OVCAR-5): 72.8%
growth at 10 µM (786-0): 59.8%
GI50 (UACC-62): 2.51 µM
GI50 (HOP-92): 2.17 µM
GI50 (A549): 2.5 µM
GI50 (A498): 2.32 µM
growth at 10 µM (PC-3): 26.8%
growth at 10 µM (NCI-H522): 30.9%
growth at 10 µM (HL-60(TB)): 31%
GI50 (BT-549): 3.39 µM
growth at 10 µM (MOLT-4): 2.94%
growth at 10 µM (SK-OV-3 [1]): 52.9%
growth at 10 µM (NCI-H460): 9.26%
GI50 (SK-OV-3 [2]): 2.63 µM
growth at 10 µM (SK-MEL-2): 71.7%
growth at 10 µM (RPMI-8226): 71.2%

CC(C)=CCC/C(C)=C/CC/C(C)=C/CC[C@]1(C)CCc2c3c(cc(C)c2O1)OCN(C1CCN(Cc2ccccc2)CC1)C3
GI50 (HT-29): 1.84 µM
GI50 (SF-539): 1.83 µM
growth at 10 µM (MDA-MB-468): 0.33%
growth at 10 µM (NCI-H322M): 19%
growth at 10 µM (MDA-MB-231): 18.2%
growth at 10 µM (OVCAR-5): 79%
growth at 10 µM (786-0): 24.1%
GI50 (UACC-62): 1.48 µM
GI50 (HOP-92): 0.269 µM
GI50 (A549): 1.57 µM
GI50 (A498): 1.31 µM
growth at 10 µM (PC-3): 33.2%
growth at 10 µM (NCI-H522): -24.9%
growth at 10 µM (HL-60(TB)): -18.9%
GI50 (BT-549): 1.89 µM
growth at 10 µM (SK-OV-3 [1]): 109%
growth at 10 µM (NCI-H460): -78.7%
GI50 (SK-OV-3 [2]): 1.93 µM
growth at 10 µM (SK-MEL-2): 109%
growth at 10 µM (RPMI-8226): 14.6%

CC(C)=CCC/C(C)=C/CC/C(C)=C/CC[C@]1(C)CCc2c3c(cc(C)c2O1)OCN(CCc1ccc(O)cc1)C3
GI50 (HT-29): 3.53 µM
GI50 (SF-539): 6.41 µM
growth at 10 µM (MDA-MB-468): -44.6%
growth at 10 µM (NCI-H322M): 29.7%
growth at 10 µM (MDA-MB-231): 46.9%
growth at 10 µM (OVCAR-5): 91.2%
growth at 10 µM (786-0): 69%
GI50 (UACC-62): 6.01 µM
GI50 (HOP-92): 4 µM
GI50 (A549): 6.09 µM
GI50 (A498): 6.21 µM
growth at 10 µM (PC-3): 61.1%
growth at 10 µM (NCI-H522): -50.5%
growth at 10 µM (HL-60(TB)): 31.2%
GI50 (BT-549): 7.06 µM
growth at 10 µM (MOLT-4): -3.07%
growth at 10 µM (SK-OV-3 [1]): 69.1%
growth at 10 µM (NCI-H460): -44.4%
GI50 (SK-OV-3 [2]): 6.2 µM
growth at 10 µM (SK-MEL-2): 116%
